Experimental data collected from several papers.
Lines come from different studies, so protocols differ.
Target: SRSF protein kinase 2 (SRPK2, Homo sapiens, UniProt P78362)

CCN1CCN(Cc2ccc(C(=O)Nc3ccc(C)c(Oc4ccc5c(c4)CC(=O)N5)c3)cc2C(F)(F)F)CC1 — remaining binding (binding, competition with immobilised ligand; 1 µM): 100%
O=C(c1ccc(Nc2ncc(Cl)c(-c3ccc(Cl)s3)n2)cc1)N1CCC(N2CCCC2)CC1 — remaining binding (binding, competition with immobilised ligand; 1 µM): 89%
CC1CCCN1c1nccc(-c2cnn3ncccc23)n1 (stereo not drawn) — remaining binding (binding; 1 µM): 100%
Cc1cnc(Nc2ccc(C(=O)N3CCC(N4CCCC4)CC3)cc2)nc1-c1cc2ccccc2s1 — remaining binding (binding, competition with immobilised ligand; 1 µM): 100%
Cc1nc(Cc2cccc(C(F)(F)F)c2)sc1-c1ccc(C(N)=O)nc1 — remaining binding (cell-free assay, competition with immobilised ligand; 1 µM): 100%
CN(C)c1nccc(-c2cnn3ncccc23)n1 — remaining binding (binding; 1 µM): 100%
O=C1NC(c2ccccn2)Sc2ccccc21 (stereo not drawn) — remaining binding (cell-free assay, competition with immobilised ligand; 1 µM): 100%
C[C@H]1CCN(c2nccc(-c3cnn4ncccc34)n2)C1 — remaining binding (binding; 1 µM): 93%
CS(=O)(=O)N1CCCC(NC(=O)[C@H](CCC2CCCCC2)NC(=O)c2ccc(CNC(=O)c3cnc4ccccn34)cc2)C1 (stereo partly drawn) — remaining binding (cell-free assay, competition with immobilised ligand; 0.1 µM): 83%
COc1ccnn2ncc(-c3ccnc(N(C)C)n3)c12 — remaining binding (binding; 1 µM): 100%
c1cncc(-c2cccc(Nc3nccc(NC4CCCCC4)n3)c2)c1 — remaining binding (binding, competition with immobilised ligand; 10 µM): 100%
COc1ncc2cc3ccccc3nc2c1C#N — remaining binding (cell-free assay, competition with immobilised ligand; 5 µM): 100%
O=C(Nc1c[nH]nc1C(=O)NC1CCNCC1)c1cc(F)cc(F)c1 — remaining binding (binding, competition with immobilised ligand; 1 µM): 85%
Nc1ncc2c(n1)-c1c([nH]c3ccc(C#CC4CC4)cc13)CCCC2 — remaining binding (binding, competition with immobilised ligand; 1 µM): 82%
N[C@H]1CCN(c2nccc(-c3cnn4ncccc34)n2)C1 — remaining binding (binding; 1 µM): 62%
Cc1c(NC(=O)c2cc(C(N)=O)nc3cc(F)ccc23)c(C(F)(F)F)nn1Cc1ccc(C(C)(C)C)cc1 — remaining binding (cell-free assay, competition with immobilised ligand; 1 µM): 97%
O=C(c1ccc(Nc2ncc(Cl)c(-c3cc4ccccc4s3)n2)cc1)N1CCC(N2CCCC2)CC1 — remaining binding (binding, competition with immobilised ligand; 1 µM): 99%
CN(C)C(=O)Cn1cc(-c2nc(C3(c4ccc(-c5cnc(N)nc5)cc4)CC3)no2)cn1 — remaining binding (cell-free assay, competition with immobilised ligand; 1 µM): 91%
c1cnn2ncc(-c3ccnc(N4CCC45COC5)n3)c2c1 — remaining binding (binding; 1 µM): 70%
CCOC(=O)c1cc2cc(-c3cc(C(=O)NCc4ccc(C(=O)O)cc4)nn3C)ccc2[nH]1 — remaining binding (cell-free assay, competition with immobilised ligand; 0.1 µM): 100%
COc1cnc(Nc2cccc(S(N)(=O)=O)c2)nc1N1CCN(c2ccccc2)C(=O)C1 — remaining binding (binding, competition with immobilised ligand; 1 µM): 89%
